Here are results for 5 molecules from ChEMBL document CHEMBL4382264, “Melanogenesis-Inhibitory and Cytotoxic Activities of Triterpene Glycoside Constituents from the Bark of Albizia procera” (J Nat Prod, 2018).

Molecules are shown by their SMILES.

Series [1] is described as follows: Selectivity index, ratio of IC50 for human […] cells to IC50 for human A549 cells. In a few lines: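 Selectivity index equals the IC50 against WI38 normal cells divided by the IC50 against A549 cells.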
Series [2] relates to AZ-521 cell line. As to the kind of experiment: Cytotoxicity against human AZ-521 cells assessed as reduction in cell viability after 48 hrs by MTT assay. It counts as functional, cell-based. Particulars: AZ-521, 48 h. In a few lines: (§1)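 Cells exposed to compounds from 1 × 10−4 to 1 × 10−6 M for 48 h. Viability read by MTT. IC50 derived from five concentrations, each run in triplicate.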
A general note: Tetrazolium dyes change colour on reduction, which living cells bring about.

Series [3] concerns WI-38. As to the kind of experiment: Cytotoxicity against human WI38 cells assessed as reduction in cell viability after 48 hrs by MTT assay. Format: cell-based. Particulars: WI-38, 48 h. In a few lines: as §1
Series [4] has as its system B16-F10. As to the kind of experiment: Inhibition of alpha-MSH-stimulated melanogenesis in mouse B16F10 cells assessed as melanin content at 100 uM measured after 48 hrs relative to control. It counts as functional. More on the design: scale not given: the % may be the effect or the level left. In a few lines: (§2)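 B16F10 cells treated with test sample plus 0.10 μM α-MSH for 48 h. Melanin solubilized in 2 N NaOH–10% DMSO and read at 405 nm. Expressed as % of DMSO-treated cells (DMSO 2 μL·mL−1). Mean ± SD, n = 3.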

Series [5] can be described thus: Cytotoxicity against non-stimulated mouse B16F10 cells assessed as cell viability at 10 uM relative to control. It counts as cell-based, B16-F10. Particulars: read-out: Activity. The essentials:
(§3)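 B16 melanoma cells tested for viability at 10 or 100 μM. Absorbance read at 570 nm (test) minus 630 nm (reference). Expressed as % of DMSO control (DMSO 2 μL·mL−1). Mean ± SD, n = 3.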

Series [6] deals with B16-F10. As to the kind of experiment: Selectivity index, ratio of compound effect for cytotoxicity against non-stimulated mouse B16F10 cells assessed as cell viability at 10 uM to compound effect for inhibition of alpha-MSH-stimulated melanogenesis in mouse B16F10 cells assessed as melanin content at 10 uM.
Series [7] relates to SK-BR-3. The experiment in a line: Cytotoxicity against human SKBR3 cells assessed as reduction in cell viability after 48 hrs by MTT assay. It counts as functional, cell-based. Particulars: SK-BR-3, 48 h. In a few lines:
as §1

For series [8], the system named is B16-F10. As to the kind of experiment: Inhibition of alpha-MSH-stimulated melanogenesis in mouse B16F10 cells assessed as melanin content at 10 uM measured after 48 hrs relative to control. On the set-up: scale not given: the % may be the effect or the level left. Format: functional. The essentials:
as §2

Series [9] is described as follows: Cytotoxicity against non-stimulated mouse B16F10 cells assessed as cell viability at 100 uM relative to control. It counts as cell-based, B16-F10. Particulars: read-out: Activity. In a few lines: as §3
Series [10] deals with HL-60. The experiment in a line: Cytotoxicity against human HL60 cells assessed as reduction in cell viability after 48 hrs by MTT assay. It counts as functional, cell-based. Conditions: HL-60, 48 h. In a few lines: as §1
For series [11], the system named is A549. The experiment in a line: Cytotoxicity against human A549 cells assessed as reduction in cell viability after 48 hrs by MTT assay. Particulars: A549, 48 h. It counts as functional, cell-based. The essentials:
as §1

In series [12] the test system is B16-F10. The experiment in a line: Selectivity index, ratio of compound effect for cytotoxicity against non-stimulated mouse B16F10 cells assessed as cell viability at 100 uM to compound effect for inhibition of alpha-MSH-stimulated melanogenesis in mouse B16F10 cells assessed as melanin content at 100 uM.

Broadly, the IC50 is the concentration that inhibits the measured activity by half. As for `C=C[C@@](C)(O)CC/C=C(\C)C(=O)O[C@H]1[C@H](O)[C@@H](O)[C@H](O[C@](C)(C=C)CCCC(C)C(=O)O[C@H]2C[C@]3(C(=O)O[C@@H]4O[C@H](CO)[C@@H](O)[C@H](O)[C@H]4O[C@@H]4O[C@@H](C)[C@H](O[C@@H]5O[C@@H](CO)[C@H](O)[C@H]5O)[C@@H](O[C@@H]5O[C@H](CO)[C@@H](O)[C@H](O)[C@H]5O)[C@H]4O)CC[C@]4(C)C(=CC[C@@H]5[C@@]6(C)CC[C@H](O[C@@H]7O[C@H](CO[C@@H]8OC[C@H](O)[C@H](O)[C@H]8O[C@@H]8OC[C@@H](O)[C@H](O)[C@H]8O)[C@@H](O)[C@H](O)[C@H]7O[C@@H]7O[C@H](CO)[C@@H](O)[C@H](O)[C@H]7O)C(C)(C)[C@@H]6CC[C@]54C)[C@@H]3CC2(C)C)O[C@@H]1C` (some centres undefined), the “Ratio IC50” value in series [1] worked out at 3.4. Moreover, the IC50 stood at 400 nM in series [2]; 2200 nM in [3]; 1100 nM in series [7]; 500 nM in [10]; 660 nM in [11]. Further, the results for the Activity in [4] and in series [8] were 75.2% and 89.2%, respectively. The viability at 10 µM in series [5] was determined as 110%. Further, the Ratio in series [6] worked out at 0.81; in series [12] it was 0.74. The viability at 100 µM in series [9] came to 102%.

In the case of `C=C[C@@](C)(O)CC/C=C(\C)C(=O)O[C@H]1[C@H](O)[C@@H](O)[C@H](O[C@](C)(C=C)CCCC(C)C(=O)O[C@H]2C[C@]3(C(=O)O[C@@H]4O[C@H](CO)[C@@H](O)[C@H](O)[C@H]4O[C@@H]4O[C@@H](C)[C@H](O[C@@H]5O[C@@H](CO)[C@H](O)[C@H]5O)[C@@H](O[C@@H]5O[C@H](CO)[C@@H](O)[C@H](O)[C@H]5O)[C@H]4O)CC[C@]4(C)C(=CC[C@@H]5[C@@]6(C)CC[C@H](O[C@@H]7O[C@H](CO[C@@H]8O[C@H](C)[C@H](O)[C@H](O)[C@H]8O[C@@H]8OC[C@@H](O)[C@H](O)[C@H]8O)[C@@H](O)[C@H](O)[C@H]7O[C@@H]7O[C@H](CO)[C@@H](O)[C@H](O)[C@H]7O)C(C)(C)[C@@H]6CC[C@]54C)[C@@H]3CC2(C)C)O[C@@H]1C` (some centres undefined), the “Ratio IC50” value in series [1] is on record as 2.7. For the same molecule, the IC50 came to 600 nM in series [2]; 4800 nM in series [3]; 2600 nM in series [7]; 600 nM in [10]; 1800 nM in [11]. Besides, the Activity in [4] worked out at 79.6%; in series [8], 86.5%. Further, the viability at 10 µM in [5] is 110%. In addition, the Ratio turned out to be 0.79 in series [6] and 0.77 in [12]. Also, the viability at 100 µM in [9] stood at 104%.

With `OC[C@H]1O[C@@H](Oc2ccc(O)cc2)[C@H](O)[C@@H](O)[C@@H]1O` [ARBUTIN], the Activity was found to be 81.5% in series [4] and 92.7% in [8]. Moreover, the viability at 10 µM in series [5] came to 102%. The Ratio in [6] is reported as 0.91; in series [12], 0.81. In addition, in series [9], the viability at 100 µM is 101%.

As for `C=C[C@@](C)(O)CC/C=C(\C)C(=O)O[C@H]1[C@H](O)[C@@H](O)[C@H](O[C@](C)(C=C)CCCC(C)C(=O)O[C@H]2C[C@]3(C(=O)O[C@@H]4O[C@H](CO)[C@@H](O)[C@H](O)[C@H]4O[C@@H]4O[C@@H](C)[C@H](O[C@@H]5O[C@@H](CO)[C@H](O)[C@H]5O)[C@@H](O[C@@H]5O[C@H](CO)[C@@H](O)[C@H](O)[C@H]5O)[C@H]4O)CC[C@]4(C)C(=CC[C@@H]5[C@@]6(C)CC[C@H](O[C@@H]7O[C@H](CO[C@@H]8O[C@H](C)[C@H](O)[C@H](O)[C@H]8O[C@@H]8OC[C@@H](O)[C@H](O)[C@H]8O)[C@@H](O)[C@H](O)[C@H]7O)C(C)(C)[C@@H]6CC[C@]54C)[C@@H]3CC2(C)C)O[C@@H]1C` (some centres undefined), in series [1], the “Ratio IC50” value is recorded as 1.8. The IC50 in series [2] amounted to 1700 nM; in series [3], 2500 nM; in [7] it was 400 nM; in series [10] it was 900 nM; in series [11], 1300 nM. The Activity in [4] is recorded as 42.5%; in series [8], 74.3%. Also, the viability at 10 µM in series [5] is 107%. The Ratio is recorded as 0.69 in series [6] and 0.42 in series [12]. Besides, the viability at 100 µM in series [9] was 102%.

For the molecule `C=C[C@@](C)(O)CC/C=C(\C)C(=O)O[C@H]1[C@H](O)[C@@H](O)[C@H](O[C@](C)(C=C)CCCC(C)C(=O)O[C@H]2C[C@]3(C(=O)O[C@@H]4O[C@H](CO)[C@@H](O)[C@H](O)[C@H]4O[C@@H]4O[C@@H](C)[C@H](O[C@@H]5O[C@@H](CO)[C@H](O)[C@H]5O)[C@@H](O[C@@H]5O[C@H](CO)[C@@H](O)[C@H](O)[C@H]5O)[C@H]4O)[C@H](O)C[C@]4(C)C(=CC[C@@H]5[C@@]6(C)CC[C@H](O[C@@H]7O[C@H](CO[C@@H]8OC[C@H](O)[C@H](O)[C@H]8O[C@@H]8OC[C@@H](O)[C@H](O)[C@H]8O)[C@@H](O)[C@H](O)[C@H]7O)C(C)(C)[C@@H]6CC[C@]54C)[C@@H]3CC2(C)C)O[C@@H]1C` (some centres undefined), in [1], the “Ratio IC50” value is 8.2. Besides, the IC50 in series [2] was determined as 1200 nM; in [3] it was 8300 nM; in series [7], 800 nM; in [10] it was 900 nM; in series [11] it was 1000 nM. In addition, the Activity in [4] is listed as 80%; in series [8] it was 86.2%. Further, the viability at 10 µM in [5] is 107%. Moreover, the Ratio stood at 0.81 in series [6] and 0.77 in [12]. Moreover, in series [9], the viability at 100 µM is 104%.
